Test results as given in ChEMBL document CHEMBL2163200, “Synthesis, biological evaluation, and structure-activity relationships of novel substituted N-phenyl ureidobenzenesulfonate derivatives blocking cell cycle progression in S-phase and inducing DNA double-strand breaks” (J Med Chem, 2012).
Activity calls are given as the source filed them. No cut-off for these calls is given here.

Key:
Jurkat [1] = assay: Cell cycle arrest in human Jurkat E6-1 cells assessed as accumulation at G0/G1 phase at 3.5 uM after 24 hrs by FACS flow cytometry; type: functional
Method in brief: (§1)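 Jurkat E6 cells cultured in RPMI 1640 with 10% FBS at 37 °C, 5% CO2. Compounds serially diluted in medium, starting 50% above the M21 IC50. 4.0 × 10^5 cells were exposed for 24 h. Cells were washed with PBS, chicken red blood cells added as internal standard, and fixed in ice-cold EtOH. After 1 h on ice in PBS with 1 μg/mL DAPI, phase distribution was read by flow cytometry. DMSO-treated cells served as control.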

Jurkat [2] = assay: Cell cycle arrest in human Jurkat E6-1 cells assessed as accumulation at S phase at 3.5 uM after 24 hrs by FACS flow cytometry; type: functional
Method in brief: (§2)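 Jurkat E6 T-lymphoblasts in RPMI 1640 with 10% FBS, 37 °C, 5% CO2. […] Chicken red blood cells were added as internal standard. Cells were fixed in ice-cold EtOH and stained with 1 μg/mL DAPI on ice for 1 h before flow cytometry of phase distribution. Vehicle control was 0.5% DMSO.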

Jurkat [3] = assay: Cell cycle arrest in human Jurkat E6-1 cells assessed as accumulation at G2/M phase at 3.5 uM after 24 hrs by FACS flow cytometry; type: functional
Method in brief: (§3)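 Jurkat E6 cells grown in RPMI 1640 with 10% FBS at 37 °C, 5% CO2. Compounds were serially diluted in medium starting 50% above the M21 IC50. 4.0 × 10^5 cells were exposed for 24 h, then washed and spiked with chicken red blood cells as internal standard. Cells were fixed in ice-cold ethanol, stained with 1 μg/mL DAPI on ice for 1 h, and phase distribution was read by flow cytometry. The control was 0.5% DMSO.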

HT-29 = assay: Cytotoxicity against human HT-29 cells after 48 hrs by SRB assay; type: functional, cell-based; settings: HT-29, 48 h
Method in brief: (§4)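 NCI sulforhodamine B protocol. Cells were grown in high-glucose DMEM with 5% FBS and seeded per well at 4 × 10^3 (HT-29), 3.5 × 10^3 (M21) or 3 × 10^3 (MCF-7), then allowed 24 h to attach. Serial dilutions from 200 μM to 780 nM final were applied in DMSO <0.5% for 48 h. Cells were fixed with cold TCA (10% final) and stained with SRB, with absorbance read at 530–568 nm. Growth inhibition was computed against day-0 plates, giving the 50% inhibitory concentration. At least two experiments in triplicate, CV <10%.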

M21 [4] = assay: Cytotoxicity against human M21 cells after 48 hrs by SRB assay; type: functional, cell-based; settings: M21, 48 h; method in brief: as §4
MCF7 = assay: Cytotoxicity against human MCF7 cells after 48 hrs by SRB assay; type: functional, cell-based; settings: MCF7, 48 h; method in brief: as §4
Jurkat [5] = assay: Cell cycle arrest in human Jurkat E6-1 cells assessed as accumulation at S phase at 23 uM after 24 hrs by FACS flow cytometry; type: functional; method in brief: as §3
Jurkat [6] = assay: Cell cycle arrest in human Jurkat E6-1 cells assessed as accumulation at G2/M phase at 23 uM after 24 hrs by FACS flow cytometry; type: functional; method in brief: as §3
Jurkat [7] = assay: Cell cycle arrest in human Jurkat E6-1 cells assessed as accumulation at G0/G1 phase at 23 uM after 24 hrs by FACS flow cytometry; type: functional; method in brief: as §1
Jurkat [8] = assay: Cell cycle arrest in human Jurkat E6-1 cells assessed as accumulation at G0/G1 phase at 176 uM after 24 hrs by FACS flow cytometry; type: functional; method in brief: as §1
Jurkat [9] = assay: Cell cycle arrest in human Jurkat E6-1 cells assessed as accumulation at S phase at 176 uM after 24 hrs by FACS flow cytometry; type: functional; method in brief: as §3
Jurkat [10] = assay: Cell cycle arrest in human Jurkat E6-1 cells assessed as accumulation at G2/M phase at 176 uM after 24 hrs by FACS flow cytometry; type: functional; method in brief: as §3
Jurkat [11] = assay: Cell cycle arrest in human Jurkat E6-1 cells assessed as accumulation at G0/G1 phase at 59 uM after 24 hrs by FACS flow cytometry; type: functional; method in brief: as §1
Jurkat [12] = assay: Cell cycle arrest in human Jurkat E6-1 cells assessed as accumulation at S phase at 59 uM after 24 hrs by FACS flow cytometry; type: functional; method in brief: as §2
Jurkat [13] = assay: Cell cycle arrest in human Jurkat E6-1 cells assessed as accumulation at G2/M phase at 59 uM after 24 hrs by FACS flow cytometry; type: functional; method in brief: as §3
Jurkat [14] = assay: Cell cycle arrest in human Jurkat E6-1 cells assessed as accumulation at S phase at 19 uM after 24 hrs by FACS flow cytometry; type: functional; method in brief: as §3
Jurkat [15] = assay: Cell cycle arrest in human Jurkat E6-1 cells assessed as accumulation at G2/M phase at 19 uM after 24 hrs by FACS flow cytometry; type: functional; method in brief: as §3
Jurkat [16] = assay: Cell cycle arrest in human Jurkat E6-1 cells assessed as accumulation at G0/G1 phase at 19 uM after 24 hrs by FACS flow cytometry; type: functional; method in brief: as §1
Jurkat [17] = assay: Cell cycle arrest in human Jurkat E6-1 cells assessed as accumulation at G0/G1 phase at 30 uM after 24 hrs by FACS flow cytometry; type: functional; method in brief: as §1
Jurkat [18] = assay: Cell cycle arrest in human Jurkat E6-1 cells assessed as accumulation at S phase at 30 uM after 24 hrs by FACS flow cytometry; type: functional; method in brief: as §2
Jurkat [19] = assay: Cell cycle arrest in human Jurkat E6-1 cells assessed as accumulation at G2/M phase at 30 uM after 24 hrs by FACS flow cytometry; type: functional; method in brief: as §3
Jurkat [20] = assay: Cell cycle arrest in human Jurkat E6-1 cells assessed as accumulation at G0/G1 phase at 2.5 uM after 24 hrs by FACS flow cytometry; type: functional; method in brief: as §1
Jurkat [21] = assay: Cell cycle arrest in human Jurkat E6-1 cells assessed as accumulation at S phase at 2.5 uM after 24 hrs by FACS flow cytometry; type: functional; method in brief: as §3
Jurkat [22] = assay: Cell cycle arrest in human Jurkat E6-1 cells assessed as accumulation at G2/M phase at 2.5 uM after 24 hrs by FACS flow cytometry; type: functional; method in brief: as §3
M21 [23] = assay: Induction of DNA damage response in human M21 cells assessed as phosphorylation of H2AX into gammaH2AX at IC50 after 24 hrs by DAPI staining-based immunofluorescence assay; type: functional, cell-based
Method in brief: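 M21 cells (1 × 10^5) on fibronectin-coated coverslips, grown 24 h, then exposed to agent for 24 h at 37 °C; 0.5% DMSO control. Fixed with 3.7% formaldehyde and permeabilized with 0.1% saponin/3% BSA. Probed with mouse anti-H2AX pS139 antibody for 2 h at room temperature. Nuclei counterstained with DAPI; nuclear γH2AX foci viewed by epifluorescence microscopy.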

HT-1080 = assay: Antitumor activity against human HT1080 cells xenografted in chicken chorioallantoic membrane assessed as inhibition of tumor growth at 30 ug per egg, iv administered on day 11 measured on day 17 by CAM assay; type: functional
Method in brief: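 HT-1080 fibrosarcoma cells (3.5 × 105/egg) were applied onto freshly exposed CAM of fertilized chicken eggs. On day 11, drug from a DMSO stock was diluted in Cremophor EL/99% ethanol/PBS (1/1/14 v/v) and 100 μL was injected into a vein under the CAM. Groups of 10–12 eggs were kept to day 17, embryos were euthanized at 4 °C for ≥4 h, and tumor wet weight was recorded.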

[24] = Toxicity in fertilized chicken embryo assessed as mortality rate at 30 ug per egg, iv administered on day 11 measured on day 17 by CAM assay; type: organism-based, Gallus gallus; settings: in vivo, read-out: Activity
Method in brief: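 Fertilized chicken eggs grafted on the CAM with HT-1080 cells (3.5 × 105/egg) received a 100 μL intravenous injection under the CAM on day 11. The drug was diluted in Cremophor EL/99% ethanol/PBS (1/1/14 v/v). Groups held 10–12 eggs and were incubated until day 17, when dead embryos and signs of toxicity were counted per group.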

Jurkat [25] = assay: Cell cycle arrest in human Jurkat E6-1 cells assessed as accumulation at G0/G1 phase at 2.2 uM after 24 hrs by FACS flow cytometry; type: functional; method in brief: as §1
Jurkat [26] = assay: Cell cycle arrest in human Jurkat E6-1 cells assessed as accumulation at S phase at 2.2 uM after 24 hrs by FACS flow cytometry; type: functional; method in brief: as §3
Jurkat [27] = assay: Cell cycle arrest in human Jurkat E6-1 cells assessed as accumulation at G2/M phase at 2.2 uM after 24 hrs by FACS flow cytometry; type: functional; method in brief: as §3

## CCNC(=O)Nc1ccc(S(=O)(=O)Oc2ccc(O)cc2)cc1
Jurkat [1]
  Activity: 21%
Jurkat [2]
  Activity: 63%
Jurkat [3]
  Activity: 16%
HT-29
  IC50: 12 µM
M21 [4]
  IC50: 4.3 µM
MCF7
  IC50: 8 µM

## CN(C)c1ccc(OS(=O)(=O)c2ccc(NC(=O)NCCCl)cc2)cc1
Jurkat [5]
  Activity: 40%
Jurkat [6]
  Activity: 9%
HT-29
  IC50: 39 µM
M21 [4]
  IC50: 43 µM
MCF7
  IC50: 58 µM
Jurkat [7]
  Activity: 51%

## CCCc1ccccc1NS(=O)(=O)c1cccc(NC(=O)NCC)c1
Jurkat [5]
  Activity: 43%
Jurkat [6]
  Activity: 18%
HT-29
  IC50: 41 µM
M21 [4]
  IC50: 60 µM
MCF7
  IC50: 40 µM
Jurkat [7]
  Activity: 39%

## CCNC(=O)Nc1ccc(S(=O)(=O)Nc2ccccc2C)cc1
Jurkat [8]
  Activity: 31%
Jurkat [9]
  Activity: 55%
Jurkat [10]
  Activity: 14%
HT-29
  IC50: > 200 µM
M21 [4]
  IC50: > 200 µM
MCF7
  IC50: > 200 µM

## CCNC(=O)Nc1ccc(S(=O)(=O)Nc2ccccc2CC)cc1
Jurkat [11]
  Activity: 21%
Jurkat [12]
  Activity: 41%
Jurkat [13]
  Activity: 38%
M21 [4]
  IC50: 90 µM

## CCc1ccccc1OS(=O)(=O)c1cccc(NC(=O)NCCCCl)c1
Jurkat [14]
  Activity: 38%
Jurkat [15]
  Activity: 17%
M21 [4]
  IC50: 24 µM
Jurkat [16]
  Activity: 45%

## CCCc1ccccc1NS(=O)(=O)c1ccc(NC(=O)NCC)cc1
Jurkat [17]
  Activity: 19%
Jurkat [18]
  Activity: 35%
Jurkat [19]
  Activity: 46%
HT-29
  IC50: 32 µM
M21 [4]
  IC50: 41 µM
MCF7
  IC50: 37 µM

## CCNC(=O)Nc1ccc(S(=O)(=O)Oc2ccccc2C)cc1
Jurkat [20]
  Activity: 23%
Jurkat [21]
  Activity: 61%
Jurkat [22]
  Activity: 16%
M21 [23]
  Activity: Active
HT-1080
  TGI: 68%
[24]
  mortality at 6 days: 9%
HT-29
  IC50: 12 µM
M21 [4]
  IC50: 3.1 µM
MCF7
  IC50: 4.5 µM

## CCNC(=O)Nc1ccc(S(=O)(=O)Oc2ccccc2CC)cc1
Jurkat [25]
  Activity: 11%
Jurkat [26]
  Activity: 75%
Jurkat [27]
  Activity: 14%
M21 [23]
  Activity: Active
HT-1080
  TGI: 45%
[24]
  mortality at 6 days: 9%
HT-29
  IC50: 12 µM
M21 [4]
  IC50: 2.5 µM
MCF7
  IC50: 3.4 µM
